Data reported in ChEMBL document CHEMBL2029273, “Structure-based design of potent and ligand-efficient inhibitors of CTX-M class A β-lactamase” (J Med Chem, 2012).
Values after ≈ are worked out from the molar mass of the structure shown. Active and inactive are the calls of the source. The rule behind the calls is not given here.

Tests used:
[1] = Inhibition of beta-lactamase CTX-M using nitrocefin as substrate
Escherichia coli [2] = experiment: Antibacterial activity against Escherichia coli expressing CTX-M-9 beta-lactamase assessed as increase of cefotaxime inhibition zone at 15 to 30 ug by disk diffusion assay; format: functional, organism-based
Outline: (§1)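 Disk diffusion: bacteria suspended in sterile water to 0.5 McFarland, diluted a further 10-fold and spread on Mueller-Hinton agar. Plates dried 10 min before disks were applied: cefotaxime 30 μg, inhibitor 30 μg, cefotaxime:inhibitor 30:15 or 30:30 μg, or solvent.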

Escherichia coli [3] = experiment: Antibacterial activity against Escherichia coli expressing CTX-M-9 beta-lactamase assessed as potentiation of cefotaxime MIC; format: functional
Outline: (§2)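 Combination MIC per CLSI in Mueller-Hinton medium against clinical E. coli isolates carrying the named CTX-M enzyme. Inhibitor in DMSO (below 10%) was paired with cefotaxime at a 1:1 β-lactam:inhibitor ratio. Values are the average of three independent experiments.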

Escherichia coli [4] = experiment: Antibacterial activity against Escherichia coli expressing CTX-M-14 beta-lactamase assessed as potentiation of cefotaxime MIC; format: functional; outline: as §2
Escherichia coli [5] = experiment: Antibacterial activity against Escherichia coli expressing CTX-M-9 beta-lactamase assessed as inhibition zone at 15 to 30 ug by disk diffusion assay; format: functional, organism-based; outline: as §1
Escherichia coli [6] = experiment: Antibacterial activity against Escherichia coli expressing CTX-M-14 beta-lactamase; format: functional
Outline: (§3)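 MIC per CLSI broth dilution in Mueller-Hinton medium. Compound dissolved in DMSO and diluted in medium, DMSO kept below 10%. Tested alone against clinical E. coli isolates carrying the named CTX-M enzyme. Values are the average of three independent experiments.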

Escherichia coli [7] = experiment: Antibacterial activity against Escherichia coli expressing CTX-M-9 beta-lactamase; format: functional; outline: as §3

Structure (SMILES) | Ki ([1]; read-out: Ki) | other results
N#Cc1cccc(C(=O)Nc2cccc(-c3nnn[nH]3)c2)c1 | 7.2 µM | 
COc1cccc(C(=O)Nc2cccc(-c3nnn[nH]3)c2)c1 | 17.1 µM | 
O=C(Nc1cccc(-c2nnn[nH]2)c1)c1cc(O)cc(C(F)(F)F)c1 | 0.63 µM | 
CO/N=C(\C(=O)N[C@@H]1C(=O)N2C(C(=O)O)=C(COC(C)=O)CS[C@H]12)c1csc(N)n1 [CEFOTAXIME] |  | MIC (Escherichia coli [6]): 32 µg/mL (≈ 70.3 µM); MIC (Escherichia coli [7]): 64 µg/mL (≈ 141 µM)
Nc1cc(C(=O)Nc2cccc(-c3nnn[nH]3)c2)cc(C(F)(F)F)c1 | 1 µM | 
O=C(Nc1cccc(-c2nnn[nH]2)c1)c1cccc2[nH]ccc12 | 6.6 µM | 
O=C(Nc1cccc(-c2nnn[nH]2)c1)c1cc(F)cc2[nH]cnc12 | 2.7 µM | 
N#Cc1ccc(C(=O)Nc2cccc(-c3nn[nH]n3)c2)cc1 |  | Ki [1]: Not Active
O=C(Nc1cccc(-c2nnn[nH]2)c1)c1cccc([N+](=O)[O-])c1 | 3.8 µM | 

More lines, main results first:

Ki ([1]; read-out: Ki) | Structure (SMILES) | other results
1.9 µM | O=C(Nc1cccc(-c2nnn[nH]2)c1)c1ccc2[nH]ccc2c1 | 
0.089 µM | O=C(Nc1cccc(-c2nnn[nH]2)c1)c1cc(C(F)(F)F)cc2[nH]cnc12 | inhibition zone (IZ) (Escherichia coli [2]): Dose-dependent effect; fold change (FC) (Escherichia coli [3]): 64; fold change (FC) (Escherichia coli [4]): 64; inhibition zone (IZ) (Escherichia coli [5]): inactive; MIC (Escherichia coli [6]): ≥ 64 µg/mL; MIC (Escherichia coli [7]): ≥ 64 µg/mL
4.5 µM | Cc1cccc(C(=O)Nc2cccc(-c3nnn[nH]3)c2)c1 | 
3.1 µM | O=C(Nc1cccc(-c2nnn[nH]2)c1)c1cccc(C2CC2)c1 | 
34.1 µM | N#Cc1cc(Br)cc(C(=O)Nc2cccc(-c3nnn[nH]3)c2)c1 | 
10.2 µM | CC(=O)c1cccc(C(=O)Nc2cccc(-c3nnn[nH]3)c2)c1 | 
6.9 µM | COC(=O)c1cccc(C(=O)Nc2cccc(-c3nnn[nH]3)c2)c1 | 
6.2 µM | O=C(Nc1cccc(-c2nnn[nH]2)c1)c1cccc(Cl)c1 | 
0.57 µM | O=C(Nc1cccc(-c2nnn[nH]2)c1)c1cc(O)cc(Br)c1 | 
